# According to ChEMBL document CHEMBL1255526, “Fused tricyclic pyrrolizinones that exhibit pseudo-irreversible blockade of the NK1 receptor” (Bioorg Med Chem Lett, 2010):
# How the values were obtained:
# [1] = target: T1, Substance-P receptor (Homo sapiens, UniProt P25103); test: Displacement of [125I]substance P from human NK1 receptor expressed in CHO cells in presence of 50% human serum; type: cell-based
# Method in brief: (§1)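 Radioligand binding: [125I]substance P displaced from human NK1 receptor expressed in CHO cells; IC50 determined. Also run with 50% serum added (human, dog, rhesus, rat or gerbil) to measure the serum shift.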
# [2] = Binding affinity to calcium channel
# Method in brief: (§2)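 Ion channel binding assay; IC50 values calculated for sodium channel and for calcium channel (Dlz site).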
# [3] = Binding affinity to potassium channel IKr
# [4] = system: Meriones unguiculatus; test: Inhibition of GR-73632-induced foot tapping in Mongolian gerbil at 3 mg/kg after 24 hrs; type: functional
# Method in brief: (§3)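 Gerbils given antagonist at the dose and pretreatment time shown (1 mg/kg at 1 h, 3 mg/kg at 24 h); foot tapping then induced with the NK1 agonist GR73632. Read-out is % inhibition of tapping; ED50 or ID50 from dose–response.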
# [5] = target: T1, Substance-P receptor; test: Displacement of [125I]substance P from human NK1 receptor expressed in CHO cells; type: cell-based; method in brief: as §1
# [6] = target: T1, Substance-P receptor; test: Antagonist activity at human recombinant NK1 receptor expressed in CHO cells assessed as remaining substance P level at 100 nM after 30 mins by [H3]-inositol phosphate release assay; type: functional, cell-based
# Method in brief: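 CHO cells with recombinant human NK1 receptor, 2.5 × 10⁴ per well, plated overnight, then prelabelled overnight at 37 °C with [3H]-myo-inositol (10–25 Ci/mmol) in inositol-free medium with 0.02% BSA. LiCl 10 mM in HEPES-buffered inositol-free DMEM, 15 min. Antagonist at 100 nM or DMSO for 30 min, then substance P for 30 min. Stopped with formic acid. [3H]-inositol phosphate captured on yttrium silicate SPA beads, 2 h. Reported as % substance P response remaining.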
# [7] = target: T2, PXR (nuclear receptor subfamily 1 group I member 2) (Homo sapiens, UniProt O75469); test: Inhibition of human PXR induction at 10 uM
# T2 sequence (O75469 whole entry): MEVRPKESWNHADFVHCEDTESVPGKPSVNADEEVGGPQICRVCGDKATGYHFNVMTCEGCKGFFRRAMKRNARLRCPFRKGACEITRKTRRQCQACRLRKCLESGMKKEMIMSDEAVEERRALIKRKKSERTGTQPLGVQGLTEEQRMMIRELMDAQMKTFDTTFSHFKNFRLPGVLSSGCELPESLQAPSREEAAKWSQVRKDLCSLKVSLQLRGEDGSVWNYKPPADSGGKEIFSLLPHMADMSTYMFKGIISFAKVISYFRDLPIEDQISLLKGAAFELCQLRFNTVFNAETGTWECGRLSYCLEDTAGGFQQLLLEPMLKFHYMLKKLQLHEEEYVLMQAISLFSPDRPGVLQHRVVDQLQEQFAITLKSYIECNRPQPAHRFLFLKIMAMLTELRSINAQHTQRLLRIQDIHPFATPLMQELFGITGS
# Method in brief: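 Human PXR induction measured at 10 µM compound, expressed as % of maximal induction.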
# [8] = organism: Meriones unguiculatus; test: Inhibition of GR-73632-induced foot tapping in Mongolian gerbil after 24 hrs; type: functional; conditions: read-out: ED50; method in brief: as §3
# [9] = target: T3, Nuclear receptor subfamily 1 group I member 2 (Homo sapiens, UniProt O75469); test: Inhibition of human PXR induction
# T3 sequence (O75469 whole entry): T2 sequence (O75469 whole entry)
# [10] = Binding affinity to sodium channel; method in brief: as §2
# [11] = system: Meriones unguiculatus; test: Inhibition of GR-73632-induced foot tapping in Mongolian gerbil at 1 mg/kg after 1 hr; type: functional; method in brief: as §3
# T1 sequence (P25103 whole entry): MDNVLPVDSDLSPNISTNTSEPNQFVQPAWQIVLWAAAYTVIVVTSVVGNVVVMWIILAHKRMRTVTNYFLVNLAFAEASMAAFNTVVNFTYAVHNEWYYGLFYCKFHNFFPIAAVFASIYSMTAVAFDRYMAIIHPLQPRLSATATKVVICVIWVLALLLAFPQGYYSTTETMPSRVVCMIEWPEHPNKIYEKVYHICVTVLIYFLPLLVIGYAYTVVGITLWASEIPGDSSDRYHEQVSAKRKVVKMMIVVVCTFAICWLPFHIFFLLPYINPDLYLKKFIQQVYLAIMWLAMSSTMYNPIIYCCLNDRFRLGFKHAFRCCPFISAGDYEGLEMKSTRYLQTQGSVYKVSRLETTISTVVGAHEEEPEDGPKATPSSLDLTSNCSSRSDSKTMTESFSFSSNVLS
SMILES,IC50 [1] [nM],IC50 [2] [nM],IC50 [3] [nM],inhibition in vivo at 3 mg/kg [4] [%],IC50 [5] [nM],Activity [6] [%],Emax at 10 µM [7] [%],ED50 [8] [mg/kg],IC50 [9] [nM],IC50 [10] [nM],inhibition in vivo at 1 mg/kg [11] [%]
"C[C@@H](O[C@H]1CN2C(=O)C3CN(C4=CC(=O)CC4)CC3[C@H]2[C@@H]1c1ccc(F)cc1)c1cc(C(F)(F)F)cc(C(F)(F)F)c1 (single isomer, unassigned) [FIRST ELUDED ISOMER]",1.9,8810,1430,32,0.17,,,,,,
C[C@@H](O[C@H]1CN2C(=O)C3CNCC3[C@H]2[C@@H]1c1ccc(F)cc1)c1cc(C(F)(F)F)cc(C(F)(F)F)c1 (stereo in doubt; 6b),,,,,,60,,,,,
C[C@@H](O[C@H]1CN2C(=O)[C@H]3C[C@H](O)C[C@H]3[C@H]2[C@@H]1c1ccc(F)cc1)c1cc(C(F)(F)F)cc(C(F)(F)F)c1,1.7,,,,0.08,35,,,,,
"CC(O[C@H]1CN2C(=O)[C@@H]3CC(N)C[C@@H]3[C@H]2[C@@H]1c1ccc(F)cc1)c1cc(C(F)(F)F)cc(C(F)(F)F)c1 (single isomer, unassigned)",13,,,,0.66,61,,,,,
C[C@@H](O[C@H]1CN2C(=O)[C@H]3C[C@@H](NCc4ccccc4)C[C@H]3[C@H]2[C@@H]1c1ccc(F)cc1)c1cc(C(F)(F)F)cc(C(F)(F)F)c1,1.8,140,280,100,0.17,2,0,0.47,> 25000,,
C[C@@H](O[C@H]1CN2C(=O)[C@H]3C[C@H](N)C[C@H]3[C@H]2[C@@H]1c1ccc(F)cc1)c1cc(C(F)(F)F)cc(C(F)(F)F)c1,1,590,1730,100,0.11,10,0,1.33,> 25000,520,
C[C@@H](O[C@H]1CN2C(=O)C3CN(C4=CC(=O)CC4)CC3[C@H]2[C@@H]1c1ccc(F)cc1)c1cc(C(F)(F)F)cc(C(F)(F)F)c1 (stereo in doubt; 18b),,,,,,7,,,,,
C[C@@H](O[C@H]1CN2C(=O)C3CNCC3[C@H]2[C@@H]1c1ccc(F)cc1)c1cc(C(F)(F)F)cc(C(F)(F)F)c1 (stereo in doubt; 6b) [FIRST ELUDED ISOMER],3.2,310,2710,12,0.31,,,,,,
C[C@@H](O[C@H]1CN2C(=O)CC[C@H]2[C@@H]1c1ccc(F)cc1)c1cc(C(F)(F)F)cc(C(F)(F)F)c1,,1580,5700,100,,88,50,0.2,4800,1750,
C[C@@H](O[C@H]1CN2C(=O)C(N)C[C@H]2[C@@H]1c1ccc(F)cc1)c1cc(C(F)(F)F)cc(C(F)(F)F)c1 (some centres undefined),,210,6500,100,,59,7,0.61,> 25000,240,
C[C@@H](O[C@H]1CN2C(=O)[C@H]3C[C@](C)(O)C[C@H]3[C@H]2[C@@H]1c1ccc(F)cc1)c1cc(C(F)(F)F)cc(C(F)(F)F)c1,1.2,,,,0.066,24,,,,,
"C[C@@H](O[C@H]1CN2C(=O)C3CN(C4=CC(=O)CC4)CC3[C@H]2[C@@H]1c1ccc(F)cc1)c1cc(C(F)(F)F)cc(C(F)(F)F)c1 (single isomer, unassigned)",,,,,,11,,,,,
CC[C@@]1(O)C[C@H]2[C@H]3[C@H](c4ccc(F)cc4)[C@@H](O[C@H](C)c4cc(C(F)(F)F)cc(C(F)(F)F)c4)CN3C(=O)[C@H]2C1,2.3,,,,0.21,31,,,,,
C[C@@H](O[C@H]1CN2C(=O)[C@H]3C[C@@H](N)C[C@H]3[C@H]2[C@@H]1c1ccc(F)cc1)c1cc(C(F)(F)F)cc(C(F)(F)F)c1,1,1230,990,91,0.09,6,0,,> 25000,710,
C[C@@H](O[C@H]1CN2C(=O)[C@H]3C[C@H](NCc4ccccc4)C[C@H]3[C@H]2[C@@H]1c1ccc(F)cc1)c1cc(C(F)(F)F)cc(C(F)(F)F)c1,1.3,210,300,94,0.14,4,0,,> 25000,210,
C[C@@H](O[C@H]1CN2C(=O)CC(N)[C@H]2[C@@H]1c1ccc(F)cc1)c1cc(C(F)(F)F)cc(C(F)(F)F)c1 (some centres undefined),,1880,9500,100,,75,1,0.92,> 25000,7720,
"C[C@@H](O[C@H]1CN2C(=O)C3CNCC3[C@H]2[C@@H]1c1ccc(F)cc1)c1cc(C(F)(F)F)cc(C(F)(F)F)c1 (single isomer, unassigned)",,,,,,46,,,,,
"C[C@@H](O[C@H]1CN2C(=O)C3CNCC3[C@H]2[C@@H]1c1ccc(F)cc1)c1cc(C(F)(F)F)cc(C(F)(F)F)c1 (single isomer, unassigned) [FIRST ELUDED ISOMER]",15,,,,1.5,,,,,,
C[C@@H](O[C@H]1CN2C(=O)[C@@H]3C[C@H](NCc4ccccc4)C[C@@H]3[C@H]2[C@@H]1c1ccc(F)cc1)c1cc(C(F)(F)F)cc(C(F)(F)F)c1,13,,,,1.2,94,,,,,
C[C@@H](O[C@H]1CN2C(=O)[C@@H]3C[C@@H](NCc4ccccc4)C[C@@H]3[C@H]2[C@@H]1c1ccc(F)cc1)c1cc(C(F)(F)F)cc(C(F)(F)F)c1,2.3,,,6,0.14,58,,,,,81
C[C@@H](O[C@H]1CN2C(=O)[C@@H]3C[C@H](N)C[C@@H]3[C@H]2[C@@H]1c1ccc(F)cc1)c1cc(C(F)(F)F)cc(C(F)(F)F)c1,47,,,,1.5,93,,,,,
CC[C@]1(O)C[C@H]2[C@H]3[C@H](c4ccc(F)cc4)[C@@H](O[C@H](C)c4cc(C(F)(F)F)cc(C(F)(F)F)c4)CN3C(=O)[C@H]2C1,1.7,8420,1770,100,0.16,4,51,0.06,3300,,
